Published values collected from several papers.
Lines come from different studies, so protocols differ.
Target: MAP kinase-activated protein kinase 5 (MAPKAPK5, Homo sapiens, UniProt Q8IW41)
One construct used (Q8IW41 1-473): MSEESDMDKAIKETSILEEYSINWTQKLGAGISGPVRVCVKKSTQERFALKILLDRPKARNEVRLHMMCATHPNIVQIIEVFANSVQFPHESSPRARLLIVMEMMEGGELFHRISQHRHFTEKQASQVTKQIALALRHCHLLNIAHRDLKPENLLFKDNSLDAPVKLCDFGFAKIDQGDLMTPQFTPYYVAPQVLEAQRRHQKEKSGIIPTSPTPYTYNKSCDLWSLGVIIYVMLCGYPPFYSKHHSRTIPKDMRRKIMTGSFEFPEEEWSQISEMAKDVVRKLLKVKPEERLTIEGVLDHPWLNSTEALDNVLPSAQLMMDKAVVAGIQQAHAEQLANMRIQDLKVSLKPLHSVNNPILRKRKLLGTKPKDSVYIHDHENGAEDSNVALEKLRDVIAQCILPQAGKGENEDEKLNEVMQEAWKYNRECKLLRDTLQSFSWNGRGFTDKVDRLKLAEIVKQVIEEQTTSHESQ

| SMILES | effect on | action | technique | concentration | measurement | result |
| --- | --- | --- | --- | --- | --- | --- |
| C#Cc1n[nH]c2c(-c3cn([C@@H](C)c4ccccc4)c(=O)[nH]c3=O)cc(F)cc12 | enzyme activity | inhibitor |  | 0.1 µM | inhibition | 1.8% |
| N#CC1(c2ccccn2)CCN(Cc2cc(C(=O)O)c(=O)n3ccccc23)CC1 | cell-free assay |  | competition with immobilised ligand | 1 µM | remaining binding | 56% |
| Cn1cc(-c2cccc(N3CCc4c(sc5c4CC(C)(C)C5)C3=O)c2CO)cc(Nc2ccncn2)c1=O | enzyme activity | inhibitor |  | 1 µM | inhibition | 3% |
| CC(C)(C)c1cc(C=C(C#N)C#N)cc(Br)c1O | enzyme activity | inhibitor |  | 0.5 µM | remaining activity | 97.4% |
| Cn1cncc1[C@](O)(COc1ccc(C#N)cc1-c1ccc(OC(F)(F)F)cc1)c1ccc(C#N)cc1 | cell-free assay |  | competition with immobilised ligand | 1 µM | remaining binding | 90% |
| Cn1cc(-c2cc(F)cc(N3CCn4c(cc5c4CCCC5)C3=O)c2CO)cc(Nc2ccc(N3CCN(C4COC4)CC3)cn2)c1=O | enzyme activity | inhibitor |  | 0.1 µM | inhibition | 9% |
| O=c1[nH]c2ccccc2n1C1CCN(Cc2ccc(-c3[nH]c4cc5ncnc5cc4nc3-c3ccccc3)cc2)CC1 | cell-free assay |  |  | 0.5 µM | remaining signal | 97.4% |
| COc1cc(Nc2ncc(F)c(Nc3ccc4c(n3)NC(=O)C(C)(C)O4)n2)cc(OC)c1OC | binding |  | competition with immobilised ligand | 10 µM | inhibition | 19% |
| Nc1ncc(-c2nc(N3CCOCC3)nc(N3CCOCC3)n2)c(C(F)F)n1 | binding |  | competition with immobilised ligand | 10 µM | remaining binding | 72% |
| C#Cc1n[nH]c2c(-c3cn(C(C)c4ccccn4)c(=O)[nH]c3=O)cc(F)cc12 (centres unmarked) | enzyme activity | inhibitor |  | 1 µM | inhibition | 5.8% |
| COc1ncccc1-c1cnn2ccc(N3CCN(C(=O)OC(C)C)CC3)nc12 | binding |  | competition with immobilised ligand | 1 µM | remaining binding | 100% |
